Among the data in ChEMBL document CHEMBL1142420, “Synthesis and DNA-cleaving activity of lactenediynes conjugated with DNA-complexing moieties” (2008) are Activity and CS50 values, retold here.

Activity calls are given as the source filed them. No cut-off for these calls is given here.

The first assay deals with Escherichia coli. Description: Induction of plasmid pBR322 DNA cleavage at 1 mM after 24 hrs by gel electrophoresis. The procedure, abridged: (§1)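 Supercoiled pBR322 (90% form I) diluted to 50 µg/mL (75 µM/bp) in pH 7.5 Tris 40 mM/EDTA 4 mM. Incubated 24 h at 37 °C, then run on agarose gel with ethidium bromide and viewed at 302 nm. Form I versus II+III quantified by densitometry after subtracting form II present in the control.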
Consider `CON1C(=O)[C@@H]2CC#C/C=C\C#CC(C)[C@H]21` (stereo partly drawn), for which the result was inactive.

For another assay, the system named is Escherichia coli. Briefly: Induction of plasmid pBR322 DNA cleavage assessed as concentration required to cleave 50% of DNA after 24 hrs by gel electrophoresis. Put shortly: as §1
For the compound `CC(C)(C)OC(=O)N1C(=O)[C@@H]2CC#C/C=C\C#C[C@@H](OC(=O)CCc3ccc4ccccc4c3)[C@H]21`, the CS50 amounted to 150 µM.
With `CC[C@@]1(O)C(=O)OCc2c1cc1n(c2=O)Cc2c-1nc1ccccc1c2/C=N/OCCNC(=O)CCNC(=O)N1C(=O)[C@@H]2CC#C/C=C\C#C[C@@H](OC(C)=O)[C@H]21`, the CS50 came to 10 µM.
Consider `CC(=O)O[C@@H]1C#C/C=C\C#CC[C@H]2C(=O)N(C(=O)NCCc3cccc4ccccc34)[C@H]12`, for which the CS50 amounted to 40 µM.
Regarding `CC(=O)Nc1cc(C(=O)Nc2cc(C(=O)N(C)CCCCCNC(=O)N3C(=O)[C@@H]4CC#C/C=C\C#C[C@@H](OC(C)=O)[C@H]43)n(C)c2)n(C)c1`, the CS50 was determined as 35 µM.
In the case of `CCCCNC(=O)c1cc(NC(=O)c2cc(NC(=O)CCNC(=O)N3C(=O)[C@@H]4CC#C/C=C\C#C[C@@H](OC(C)=O)[C@H]43)n(C)c2)n(C)c1`, the CS50 amounted to 15 µM.
Still for that read-out and setting: next, `CC(=O)O[C@@H]1C#C/C=C\C#CC[C@H]2C(=O)N(C(=O)NCCc3ccc4ccccc4c3)[C@H]12`: 150 µM; `CC(=O)O[C@H]1C#C/C=C\C#CC[C@H]2C(=O)N(C(=O)OC(C)(C)C)[C@H]12`: 30 µM; `CC(=O)O[C@@H]1C#C/C=C\C#CC[C@H]2C(=O)N(C(=O)NCc3ccc4ccccc4c3)[C@H]12`: 70 µM.
Still for that read-out and setting: the value for `CC(=O)O[C@@H]1C#C/C=C\C#CC[C@H]2C(=O)N(C(=O)NCc3cccc4ccccc34)[C@H]12` was 25 µM; that for `CC(=O)O[C@@H]1C#C/C=C\C#CC[C@H]2C(=O)N(C(=O)Nc3cccc4ccccc34)[C@H]12` was 25 µM.
On to `CC(C)(C)OC(=O)N1C(=O)[C@@H]2CC#C/C=C\C#C[C@@H](OC(=O)CCc3cccc4ccccc34)[C@H]21`, for which the CS50 came to 80 µM.
For the compound `CC(=O)O[C@@H]1C#C/C=C\C#CC[C@H]2C(=O)N(C(=O)Nc3ccc4ccccc4c3)[C@H]12`, the CS50 is 200 µM.
Turning to `CC(=O)O[C@@H]1C#C/C=C\C#CC[C@H]2C(=O)N(C(=O)NCCCCCN(C)C(=O)Cc3cccc4ccccc34)[C@H]12`, the CS50 worked out at 25 µM.
For the compound `CC(=O)O[C@@H]1C#C/C=C\C#CC[C@H]2C(=O)N(C(=O)NCc3ccccc3)[C@H]12`, the CS50 came out at 70 µM.
Consider `CC(C)(C)OC(=O)N1C(=O)[C@@H]2CC#C/C=C\C#C[C@@H](OC(=O)Cc3cccc4ccccc34)[C@H]21`, for which the CS50 is 80 µM.
`CC(=O)O[C@@H]1C#C/C=C\C#CC[C@H]2C(=O)N(C(=O)NCCC(=O)NCc3ccccc3)[C@H]12`: the CS50 is 25 µM.
Same read-out and setting: next, `CC(=O)O[C@H]1C#C/C=C\C#CC[C@H]2C(=O)N(C(=O)NCc3cccc4ccccc34)[C@H]12`: 25 µM.
